Compound activity from PubChem.
In the library only some 2.1% were active in any assay of this set; here they are far more common.
SUMO1 PPI mod: alters human SUMO1 binding to SIM partners. P63165. inhibition, % at 20 µM. AID 602429. SUMO1 binding to a labelled peptide, TR-FRET, 1 h. hit rate 0.33% among 360,000; in the data active means inhibition above about 37%
GRK2 aptamer HTS: inhibitors of human GRK2 displacing RNA aptamer. inhibition of aptamer binding, % at 10 µM. hit rate 0.59% among 330,000. bead flow cytometry, FAM-aptamer displacement from GRK2;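 active means inhibition of aptamer binding above 40%, roughly 3 SD of noise, on plates passing a quality check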;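 further: median bead fluorescence of bound FAM aptamer so fluorescent compounds give negative values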
DNMT1 inh: inhibitors of human DNMT1; P26358; DNMT1 molecular beacon, Hinp1I cleavage, fluorescence; inhibition (reported as % activation of signal), % at 10 µM; hit rate 0.83% among 360,000; AID 588458; in the data active means inhibition above about 50%
Target sequence (P26358 504-1616 limits assumed): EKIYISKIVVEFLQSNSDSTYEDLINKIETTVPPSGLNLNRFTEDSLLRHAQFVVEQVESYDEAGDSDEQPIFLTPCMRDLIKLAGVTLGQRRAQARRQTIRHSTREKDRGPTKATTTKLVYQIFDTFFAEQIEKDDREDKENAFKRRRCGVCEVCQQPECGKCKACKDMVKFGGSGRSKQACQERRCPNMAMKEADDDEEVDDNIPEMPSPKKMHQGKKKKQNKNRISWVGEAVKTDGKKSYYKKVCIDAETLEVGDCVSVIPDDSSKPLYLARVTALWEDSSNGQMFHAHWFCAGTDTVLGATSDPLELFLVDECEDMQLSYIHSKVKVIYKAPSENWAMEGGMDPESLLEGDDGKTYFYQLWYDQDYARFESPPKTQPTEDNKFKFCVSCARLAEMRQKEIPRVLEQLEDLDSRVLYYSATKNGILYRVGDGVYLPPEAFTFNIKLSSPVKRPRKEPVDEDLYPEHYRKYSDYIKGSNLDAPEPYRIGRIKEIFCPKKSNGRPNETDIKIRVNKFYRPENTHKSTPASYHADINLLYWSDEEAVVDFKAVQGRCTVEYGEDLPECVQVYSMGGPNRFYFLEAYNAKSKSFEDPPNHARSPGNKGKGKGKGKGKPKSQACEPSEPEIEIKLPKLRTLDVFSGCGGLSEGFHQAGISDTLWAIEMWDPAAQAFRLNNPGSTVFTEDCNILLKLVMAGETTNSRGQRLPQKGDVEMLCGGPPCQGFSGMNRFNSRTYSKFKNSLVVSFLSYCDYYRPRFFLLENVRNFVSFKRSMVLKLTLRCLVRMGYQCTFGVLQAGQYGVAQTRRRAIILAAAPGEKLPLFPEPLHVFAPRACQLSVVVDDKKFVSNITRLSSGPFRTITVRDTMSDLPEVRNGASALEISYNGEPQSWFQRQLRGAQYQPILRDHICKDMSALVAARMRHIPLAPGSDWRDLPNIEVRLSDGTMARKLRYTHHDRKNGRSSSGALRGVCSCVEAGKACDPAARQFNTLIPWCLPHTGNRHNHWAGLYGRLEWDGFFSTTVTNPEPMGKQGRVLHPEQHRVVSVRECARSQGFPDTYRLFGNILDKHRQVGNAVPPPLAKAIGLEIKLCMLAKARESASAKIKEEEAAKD
LMPTP inh: blocks human LMPTP phosphatase; hit rate 0.22% among 360,000; recombinant LMPTP-A, OMFP fluorogenic substrate, fluorescence intensity; inhibition, % at 20 µM; AID 651560; P24666;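 active means compounds that cut the enzyme signal by at least half of the control window in the single-dose screen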;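 further: plate controls were DMSO wells with enzyme plus substrate for no effect and substrate without enzyme for full effect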
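Test system – LMPTP-A phosphatase enzyme · Quantity – 0.625 nM LMPTP-A final · Reagent – OMFP substrate, 400 µM final · Dosing – one test concentration per compound, 20 µM, with 3% DMSO overall · Timing – 50 min enzyme reaction at room temperature, protected from light · Detection – fluorescence intensity · Controls – substrate-only low control, DMSO enzyme-plus-substrate high control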
STEP inh: STEP (human) phosphatase inhibition; recombinant STEP, OMFP fluorogenic substrate, fluorescence; inhibition, % at 20 µM; AID 588621; P54829; hit rate 0.25% among 360,000;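 active means inhibition at 20 µM, scaled per plate between control wells, above about 37%, limit read from the data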;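 further: 0% = DMSO with enzyme and substrate and 100% = substrate only without enzyme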
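System: isolated STEP enzyme; schedule: 20 min enzyme reaction at room temperature, protected from light; medium: Bis-Tris buffer pH 6.0, 2.5 mM DTT, 0.005% Tween 20; signal: fluorescence, 480/540 nm; dosing: single compound dose of 20 µM, 1% DMSO final; also added: OMFP substrate, 25 µM final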
Scp-1 inhibitor: Scp-1 (human) phosphatase inhibition | Q9GZU7 | Recombinant Scp1, phosphopeptide, malachite green phosphate absorbance | inhibition, % at 20 µM | hit rate 0.88% among 340,000;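 active means inhibition above about 50% at 20 µM, limit read from the data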;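 further: plate controls were DMSO wells with enzyme for no effect and wells lacking enzyme for full effect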
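Test system – truncated SCP-1 phosphatase (76-261aa) · Reagent – Phosphorylated 17-residue peptide substrate · Incubation – 45 min room-temperature reaction, 5 min colour, 30 min stabiliser · Detection – colorimetric phosphate reagent with accelerator and stabiliser, absorbance at 630 nm · Measure – % inhibition at 20 µM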
* marks the source's active call; other numbers are inactive results; . = no result shown; ! = not confirmed by another sample.

SMILES	SUMO1 PPI mod	GRK2 aptamer HTS	DNMT1 inh	LMPTP inh	STEP inh	Scp-1 inhibitor
CCOc1ccc(S(=O)(=O)Nc2cc(NS(=O)(=O)c3ccc(OCC)cc3)cc(C(=O)O)c2)cc1	17.1	10.0	32.2	16.0	1.0	54.7*
C[C@H](CO)N1C[C@H](C)[C@@H](CN(C)S(=O)(=O)c2ccccc2)Oc2ccc(NC(=O)c3ccncc3)cc2C1=O	3.6	1.0	2.7	0.6	1.6	7.2
Cc1cc(OCC(=O)Nc2cccnc2)c2c(C)c(C)c(=O)oc2c1	75.8*	0.0	4.8	2.2	4.2	1.8
O=C(Nc1ccc2c(c1)OCO2)c1cc(C2CCCCN2C(=O)c2ccccc2)on1 (centres undefined)	7.9	.	3.0	-0.6	-0.3	.
CC(CC(=O)Nc1ccc(F)cc1)S(=O)(=O)c1ccc2c(c1)NC(=O)CO2 (centres undefined)	1.3	4.0	-0.3	-1.7	1.3	-6.3
C/C(=N\NC(=O)c1cc(O)ccc1O)c1cccc(NC(=O)c2cccc(Cl)c2)c1	20.4	5.0	-10.2	7.2	1.6	1.1
O=C1NC(=S)S/C1=C\C=C\c1ccc([N+](=O)[O-])o1	97.0*	.	91.1*	82.1*	65.9*	87.0*
COc1ccc(-c2csc(N3CCN(c4cc(C)nc5ccccc45)CC3)n2)cc1OC	-12.8	0.0	-10.3	84.2*	2.8	3.5
COc1ccccc1-c1cc(C(=O)Nc2cccnc2Cl)no1	47.4*	0.0	-4.2	0.8	-1.0	-3.8
O=C1C(C2=C(O)c3ccccc3C2=O)=Nc2ccccc21	-5.6	1.0	41.1	0.7	27.1	51.7*
COc1ccc(N/C=C\C(=O)c2ccc3ccccc3c2)cc1	-1.0	3.0	34.4	-0.7	2.3	-4.7
O=C(NCc1ccccc1)C(CCc1ccccc1)n1c(=O)c(-c2ccccc2)nc2ccccc21 (centres undefined)	2.3	.	.	3.3	.	.
CSc1ccccc1C(=O)C1CCCN(C(=O)c2ccc(N3CCOCC3)cc2)C1 (centres undefined)	2.1	1.0	-13.9	-0.1	-3.6	-5.5
O=C(Cn1c(=O)oc2cc(S(=O)(=O)N3CCCC3)ccc21)NC1CCCCC1	2.3	0.0	2.6	-1.3	8.4	19.1
COc1ccc(C(=O)Nc2nc3cc4c(cc3s2)OCO4)c(OC)c1	59.6*	0.0	-19.1	0.7	-0.9	-17.3
CCOC(=O)c1ccc(S(=O)(=O)NNC(=O)COc2ccc(C)cc2)cc1	-1.7	92.0*	0.8	-1.8	0.5	-4.6
CCN1C(=O)c2cccc3c(N)ccc(c23)C1=O	-105.1	2.0	123.8*	-10.6	-107.9	17.1
CSCCC(NC(=O)COc1ccccc1)C(=O)N(C)CC(=O)Nc1ccc(Cl)cc1 (centres undefined)	-0.8	3.0	-0.4	-1.4	-2.4	-4.6
O=C(c1ccc(CSc2nc3ccncc3[nH]2)cc1)N1CCCCC1	5.9	1.0	-4.9	13.1	-0.8	-12.9
O=C1C=C(Nc2ccc(O)cc2)CC(c2ccco2)C1 (centres undefined)	0.0	3.0	-8.2	-0.2	-0.8	-1.3
Cc1cc2nc3c(=O)[nH]c(=O)[nH]c3nc2c([N+](=O)[O-])c1N	100.0*	.	110.5*	10.0	-9.0	72.5*
CSCCC(C(=O)Nc1c(C)cccc1C)N1CCN(C/C=C/c2ccccc2)CC1 (centres undefined)	0.2	.	-4.0	-0.5	0.0	.
CN(C)c1ccc(Cc2cc3c(O)ccc(O)c3cc(Cc3ccc(N(C)C)cc3)c2=O)cc1	41.8*	.	81.3*	49.8	7.2	29.9
Cc1ccc(-c2nn3c(C)nnc3s2)cc1NC(=O)c1ccc(-c2ccc(Cl)cc2Cl)o1	12.3	0.0	65.9*	43.6	93.4*	43.1
CN(C)c1ccc(/C=C/c2cc[n+](C)cc2)cc1	-69.9	0.0	-15.6	6.6	1.6	95.9*
SMILES	SUMO1 PPI mod	GRK2 aptamer HTS	DNMT1 inh	LMPTP inh	STEP inh	Scp-1 inhibitor
C#Cc1cccc(N2C(=O)C3C4C=CC(C3C2=O)C2C(=O)N(c3cccc(C#C)c3)C(=O)C42)c1 (centres undefined)	12.0	.	10.0	-3.2	-2.0	4.7
Cc1cccc(C)c1-n1nnnc1C(c1ccnc2ccccc12)N1CCCN(C(=O)OC(C)(C)C)CC1 (centres undefined)	-2.0	.	.	-0.4	.	.
CC1(C(=O)Nc2cnc3ccccc3c2)CCN1Cc1cc2ccccc2o1 (centres undefined)	-5.5	.	-6.8	-0.4	-1.7	.
C=Cc1c(C)c2cc3[nH]c(cc4nc(cc5nc(cc1[nH]2)C(C)=C5CCC(=O)O)C(CCC(=O)O)=C4C)c(C)c3C=C	111.7*!	6.0	79.4*	4.7	1.1	63.6*!
CC(C)(C)OC(=O)N1CCCC(C(=O)Nc2ccc(C(=O)NC3CC3)cc2)C1 (centres undefined)	2.2	.	1.6	-2.0	-3.5	-4.2
COC(=O)[C@@H](Cc1c[nH]c2ccccc12)NCc1cccc(B(O)O)c1	1.0	.	2.2	-0.8	-1.5	-8.3
CC/C=C/C(=O)N1CC2(CC(c3cccc(NC(=O)CCCCC)c3)=NO2)C[C@H]1C(N)=O (some centres undefined)	6.8	2.0	10.3	-1.1	0.2	4.0
COC(=O)c1cc(=O)nc(NNC(C)=O)s1	-10.7	.	7.1	-0.3	-3.5	.
O=C1c2c(O)ccc(O)c2C(=O)c2c(NCCNCCO)ccc(NCCNCCO)c21	93.2*	99.0*	-269.2	7.9	13.8	-15.2
O=C1Nc2ccccc2/C1=C/c1cnc(-c2ccccc2)[nH]1	42.5*	0.0	26.8	17.8	-5.4	-3.3
COC(=O)c1ccc2c(c1)C(C)(C)C(/C=C/c1ccccc1O)=[N+]2C	-10.9	3.0	-17.3	5.6	-5.8	99.4*
COCC(=O)NCc1ccc2c(c1)cc(C)n2C	-15.3	20.0	-1.0	0.4	-2.1	0.7
CCCN(C(=O)Cn1ncc2c(=O)oc3ccccc3c21)c1cccc(C)c1	1.1	6.0	-3.6	-1.1	0.5	-8.1
CC(C)C(=O)N1CCN(c2ccc([N+](=O)[O-])c(NC(C)c3ccccc3)c2)CC1 (centres undefined)	-20.0	0.0	-6.7	2.4	1.6	-9.0
C[C@H]1CN([C@@H](C)CO)C(=O)CCCn2cc(nn2)CO[C@@H]1CN(C)C(=O)Nc1cccc(F)c1	6.4	.	11.5	-1.5	2.7	.
CN1/C(=C/C=C(C#N)C#N)C=Cc2ccccc21	57.4*	0.0	-1.5	15.8	-0.2	-16.3
CC(C)c1ccc(NC(=O)C2(C)Cc3c(-c4ccc(N(C)C)cc4)ccnc3O2)cc1 (centres undefined)	3.6	.	-12.1	5.3	1.7	.
COc1ccc(CNc2nc(-c3ccccc3)nc3ccccc23)cc1OC	2.7	5.0	-6.4	63.4*	-0.9	-6.0
O=S(=O)(Cc1ccccc1)Nn1cnnc1	60.2*	2.0	-2.3	5.2	-0.1	-6.4
CC(C)c1ccc(NC2CCCN(C(=O)CN3CCCCC3=O)C2)cc1 (centres undefined)	11.7	.	-0.5	-0.6	2.5	.
